# Laboratory results reported in ChEMBL document CHEMBL3797096, “Synthesis and in vitro evaluation of (R), (S) and (R/S)-2-hexyne-1,4-diol, a natural product produced by fungus Clitocybe catinus, and related analogs as potential anticancer agents” (Bioorg Med Chem Lett, 2016).
# Activity calls are given as the source filed them. The rule behind the calls is not given here.
# Experiments:
# MCF7 [1] = assay: Cytotoxicity against human MCF7 cells assessed as cell death at 100 ug/ml after 72 hrs by MTT assay; format: functional
# Summary of the method: (§1)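 Single-concentration colorimetric MTT screen of test compounds at a fixed final concentration. Incubation was 72 h, and the read-out was growth inhibition of the tumour cell lines. Values are given as means with standard deviations. Doxorubicin served as the positive control.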
# [2] = Cytotoxicity against human Hep2 cells assessed as cell death at 100 ug/ml after 72 hrs by MTT assay; format: functional, HEp-2; summary of the method: as §1
# NCI-H292 [3] = assay: Cytotoxicity against human NCI-H292 cells assessed as cell death at 100 ug/ml after 72 hrs by MTT assay; format: functional; summary of the method: as §1
# RAW264.7 = assay: Cytotoxicity against mouse RAW264.7 cells at 100 ug/ml after 72 hrs by MTT assay; format: cell-based; conditions: raw264.7, 72 h
# Summary of the method: (§2)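 Single-concentration screen of mouse cells at 100 µg/mL final concentration. Viability read by colorimetric MTT assay after 72 h of incubation; percent growth inhibition given as means (standard deviations); doxorubicin as positive control.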
# J774.A1 = assay: Cytotoxicity against mouse J774.A1 cells at 100 ug/ml after 72 hrs by MTT assay; format: cell-based; conditions: j774.a1, 72 h; summary of the method: as §2
# K562 [4] = assay: Cytotoxicity against human K562 cells assessed as cell death at 100 ug/ml after 72 hrs by MTT assay; format: functional; summary of the method: as §1
# [5] = Cytotoxicity against human HL60 cells assessed as cell death at 100 ug/ml after 72 hrs by MTT assay; format: functional, HL-60; summary of the method: as §1
# HEp-2 = assay: Cytotoxicity against human Hep2 cells after 72 hrs by MTT assay; format: functional, cell-based
# Summary of the method: (§3)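 Colorimetric MTT assay on human tumour cells after 72 h of incubation; values expressed as means (standard deviations), with doxorubicin as positive control.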
# NCI-H292 [6] = assay: Cytotoxicity against human NCI-H292 cells after 72 hrs by MTT assay; format: functional, cell-based; summary of the method: as §3
# HL-60 = assay: Cytotoxicity against human HL60 cells after 72 hrs by MTT assay; format: functional, cell-based; summary of the method: as §3
# MCF7 [7] = assay: Cytotoxicity against human MCF7 cells after 72 hrs by MTT assay; format: functional, cell-based; summary of the method: as §3
# K562 [8] = assay: Cytotoxicity against human K562 cells after 72 hrs by MTT assay; format: functional, cell-based; summary of the method: as §3
SMILES,Activity (MCF7 [1]) [%],Activity [2] [%],Activity (NCI-H292 [3]) [%],Activity (RAW264.7) [%],Activity (J774.A1) [%],Activity (K562 [4]) [%],Activity [5] [%],TGI (HEp-2),TGI (NCI-H292 [6]),TGI (HL-60),TGI (MCF7 [7]),TGI (K562 [8])
CC(C)C(O)C#CCO (stereo unspecified),28.7,42.7,69.8,17.8,2,20.9,0,–,–,–,–,–
CC(C)C(O)C#CCCO (stereo unspecified),54.1,85.7,49.9,17.8,30.4,0,0,–,–,–,–,–
CC(O)C#CC1(O)CCCCC1 (stereo unspecified),40.8,9.3,6.6,4.2,57.5,16.7,8.9,–,–,–,–,–
CCC(O)C#CCO (stereo unspecified),100,100,100,100,100,100,100,Active,Active,Active,Active,Active
CCC(C)(O)C#CCO (stereo unspecified),27.2,0,5,0,61.2,16,13.3,–,–,–,–,–
CC(O)C#CCCO (stereo unspecified),17.8,2.2,0.3,9.4,16.5,25.1,0,–,–,–,–,–
CC(O)CC#CCCO (stereo unspecified),69.5,84.1,71.5,19.3,15.7,0,9.6,–,–,–,–,–
CC[C@@H](O)C#CCO,52.5,38.8,55.7,9.6,0.2,40.9,12.1,–,–,–,–,–
CC(C)C(O)C#CC(C)(C)O (stereo unspecified),40.7,0,21.5,0,55.3,9.7,7.3,–,–,–,–,–
CC(O)CC#CCO (stereo unspecified),0,14.8,20.2,8.5,60.8,0,11,–,–,–,–,–
CC[C@H](O)C#CCO,51.6,31.3,85,19.5,1.7,27,1.4,–,–,–,–,–
CCC(O)C#CCCO (stereo unspecified),34.3,12.9,15.5,6.1,42.6,0,5.1,–,–,–,–,–
COc1cccc2c1C(=O)c1c(O)c3c(c(O)c1C2=O)C[C@@](O)(C(=O)CO)C[C@@H]3O[C@H]1C[C@H](N)[C@H](O)[C@H](C)O1 [DOXORUBICIN],74.8,79.4,94.1,96.5,96,91.7,92.9,–,–,–,–,–
OCC#CC(O)c1ccccc1 (stereo unspecified),68.1,28.1,86.9,16,17.1,3.8,29.5,–,–,–,–,–
CCCCCC(O)C#CCO (stereo unspecified),100,100,100,100,100,100,100,Active,Active,Active,Active,Active
CC(O)C#CC(O)(c1ccccc1)c1ccccc1 (stereo unspecified),27.3,84,91,95,93.1,80,96.1,–,–,–,–,–
CC(O)C#CCO (stereo unspecified),100,100,100,100,100,100,100,Active,Active,Active,Active,Active
CCCC(O)C#CCO (stereo unspecified),100,100,100,100,100,100,100,Active,Active,Active,Active,Active
